# In ChEMBL document CHEMBL3877271, “Antagonizing STAT3 activation with benzo[b]thiophene 1, 1-dioxide based small molecules” (Eur J Med Chem, 2017):
# Activity calls are given as the source filed them. The calls are words filed in the database; no cut-off is given here.
# Tests used:
# [1] = system: A549; experiment: Potency index, ratio of stattic IC50 to compound IC50 for human A549 cells; assay type: functional
# [2] = system: MDA-MB-231; experiment: Inhibition of colony formation in human MDA-MB-231 cells up to 6 uM incubated for 24 hrs measured after 14 days by crystal violet staining based assay; assay type: functional, cell-based
# Procedure, shortened: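 Cells plated at 800-1000 per well in 6-well plates. Treated next day with vehicle or 0.5-6 µM for 24 h, then grown 10-14 d until colonies appeared. Stained with crystal violet for 4 h; colonies scored manually.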
# [3] = system: MDA-MB-231; experiment: Induction of apoptosis in human MDA-MB-231 cells assessed as late apoptotic cells at 5 uM after 24 hrs by Annexin-V FITC/propidium iodide staining based flow cytometry (reference value: 1.8%); assay type: functional
# [4] = target: Signal transducer and activator of transcription 3 (Homo sapiens) (UniProt P40763); experiment: Inhibition of STAT3 phosphorylation at Tyr-705 residue in human MDA-MB-231 cells after 24 hrs by Western blot method; assay type: cell-based
# [5] = Antiproliferative activity against human A549 cells after 72 hrs by MTT assay; assay type: functional, cell-based; conditions: A549, 72 h
# Procedure, shortened: (§1)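 Cells in RPMI-1640 with 10% FBS, penicillin/streptomycin, 37 °C, 5% CO₂; seeded 3000-5000 cells/well, left overnight (16 h), then medium replaced with fresh medium holding serial dilutions in triplicate for 72 h. MTT read-out; viability = absorbance of treated/solvent control × 100%. Stattic served as reference.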
# [6] = system: MDA-MB-231; experiment: Induction of apoptosis in human MDA-MB-231 cells after 24 hrs by Annexin-V FITC/propidium iodide staining based flow cytometry; assay type: functional, cell-based
# [7] = system: MDA-MB-231; experiment: Induction of apoptosis in human MDA-MB-231 cells assessed as early apoptotic cells at 3 uM after 24 hrs by Annexin-V FITC/propidium iodide staining based flow cytometry (reference value: 3.8%); assay type: functional
# [8] = Antiproliferative activity against human MCF7 cells after 72 hrs by MTT assay; assay type: functional, cell-based; conditions: MCF7, 72 h; procedure, shortened: as §1
# [9] = system: MDA-MB-231; experiment: Induction of apoptosis in human MDA-MB-231 cells assessed as live cells at 1 uM after 24 hrs by Annexin-V FITC/propidium iodide staining based flow cytometry (reference value: 90.3%); assay type: functional
# [10] = system: Mus musculus; experiment: In vivo inhibition of STAT3 phosphorylation in ICR mouse tumor implanted with mouse 4T1 cells at 10 mg/kg, ip daily for 11 days measured on day 12 by Western blot method; assay type: functional, organism-based
# Procedure, shortened: (§2)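 Male ICR mice, 5 weeks old, inoculated with 2 × 10⁶ 4T1 cells at the right armpit. At 24 h, randomised into groups of 6 and dosed i.p.; vehicle PBS/DMSO (8:2) daily for 11 days. Killed day 12; tumours weighed; TI% = (1 − mean treated/mean control weight) × 100. Tumour p-STAT3 and STAT3 assessed by western blot.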
# [11] = system: MDA-MB-231; experiment: Induction of apoptosis in human MDA-MB-231 cells assessed as necrotic cells at 7 uM after 24 hrs by Annexin-V FITC/propidium iodide staining based flow cytometry (reference value: 4.1%); assay type: functional
# [12] = system: MDA-MB-231; experiment: Induction of apoptosis in human MDA-MB-231 cells assessed as live cells at 3 uM after 24 hrs by Annexin-V FITC/propidium iodide staining based flow cytometry (reference value: 90.3%); assay type: functional
# [13] = Antiproliferative activity against human MDA-MB-231 cells after 72 hrs by MTT assay; assay type: functional, cell-based; conditions: MDA-MB-231, 72 h; procedure, shortened: as §1
# [14] = system: MDA-MB-231; experiment: Induction of apoptosis in human MDA-MB-231 cells assessed as live cells at 5 uM after 24 hrs by Annexin-V FITC/propidium iodide staining based flow cytometry (reference value: 90.3%); assay type: functional
# [15] = target: Signal transducer and activator of transcription 3 (Homo sapiens) (UniProt P40763); experiment: Inhibition of IL-6-stimulated STAT3 phosphorylation in human MDA-MB-231 cells preincubated for 12 hrs followed by IL-6 addition measured after 30 mins by Western blot method; assay type: cell-based
# Procedure, shortened: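 Cells adhered overnight in 6-well plates, then serum-starved. Left untreated or given 1-5 µM for 12 h, then stimulated with IL-6 (25 ng/mL). Harvested 30 min later for western blot of p-STAT3.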
# [16] = system: MDA-MB-231; experiment: Induction of apoptosis in human MDA-MB-231 cells assessed as early apoptotic cells at 1 uM after 24 hrs by Annexin-V FITC/propidium iodide staining based flow cytometry (reference value: 3.8%); assay type: functional
# [17] = system: MCF7; experiment: Potency index, ratio of stattic IC50 to compound IC50 for human MCF7 cells; assay type: functional
# [18] = system: MDA-MB-231; experiment: Induction of apoptosis in human MDA-MB-231 cells assessed as live cells at 7 uM after 24 hrs by Annexin-V FITC/propidium iodide staining based flow cytometry (reference value: 90.3%); assay type: functional
# [19] = Antitumor activity against mouse 4T1 cells implanted in ICR mouse assessed as tumor growth inhibition at 10 mg/kg, ip daily for 11 consecutive days measured on day 12 relative to control; assay type: functional; conditions: 4T1, ip, 288 h, read-out: TGI; procedure, shortened: as §2
# [20] = system: MDA-MB-231; experiment: Induction of apoptosis in human MDA-MB-231 cells assessed as early apoptotic cells at 5 uM after 24 hrs by Annexin-V FITC/propidium iodide staining based flow cytometry (reference value: 3.8%); assay type: functional
# [21] = system: MDA-MB-231; experiment: Induction of apoptosis in human MDA-MB-231 cells assessed as increase in cleaved caspase-3 expression at 1 to 5 uM after 24 hrs by Western blot method; assay type: functional, cell-based
# Procedure, shortened: (§3)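 MDA-MB-231 cells treated 24 h, trypsinised and lysed in RIPA buffer (50 mM Tris-HCl pH 7.4, 150 mM NaCl, 0.25% deoxycholate, 1% NP-40, 1 mM EDTA, protease inhibitors). Equal total protein from whole-cell lysates immunoblotted; Stattic 5 µM used as comparator.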
# [22] = system: MDA-MB-231; experiment: Induction of apoptosis in human MDA-MB-231 cells assessed as necrotic cells at 1 uM after 24 hrs by Annexin-V FITC/propidium iodide staining based flow cytometry (reference value: 4.1%); assay type: functional
# [23] = system: MDA-MB-231; experiment: Induction of apoptosis in human MDA-MB-231 cells assessed as late apoptotic cells at 7 uM after 24 hrs by Annexin-V FITC/propidium iodide staining based flow cytometry (reference value: 1.8%); assay type: functional
# [24] = system: MDA-MB-231; experiment: Induction of apoptosis in human MDA-MB-231 cells assessed as late apoptotic cells at 3 uM after 24 hrs by Annexin-V FITC/propidium iodide staining based flow cytometry (reference value: 1.8%); assay type: functional
# [25] = target: Signal transducer and activator of transcription 3 (Homo sapiens) (UniProt P40763); experiment: Inhibition of STAT3 in human MDA-MB-231 cells assessed as downregulation of Bcl2 expression at 1 to 5 uM after 24 hrs by Western blot method; assay type: cell-based; procedure, shortened: as §3
# [26] = system: MDA-MB-231; experiment: Induction of apoptosis in human MDA-MB-231 cells assessed as necrotic cells at 5 uM after 24 hrs by Annexin-V FITC/propidium iodide staining based flow cytometry (reference value: 4.1%); assay type: functional
# [27] = system: MDA-MB-231; experiment: Induction of ROS generation in human MDA-MB-231 cells at 5 uM after 24 hrs by DCFH-DA staining based flow cytometry relative to control; assay type: functional
# Procedure, shortened: (§4)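 3 × 10⁵ cells/well in 6-well plates treated 24 h (0, 1, 3, 5 µM). Medium replaced with serum-free medium holding DCFH-DA at 10 µM final, 20 min at 37 °C. Cells washed twice, trypsinised, resuspended in warm PBS and read by flow cytometry.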
# [28] = system: MDA-MB-231; experiment: Induction of ROS generation in human MDA-MB-231 cells at 3 uM after 24 hrs by DCFH-DA staining based flow cytometry relative to control; assay type: functional; procedure, shortened: as §4
# Sequence of Signal transducer and activator of transcription 3 (Homo sapiens) (P40763 whole entry): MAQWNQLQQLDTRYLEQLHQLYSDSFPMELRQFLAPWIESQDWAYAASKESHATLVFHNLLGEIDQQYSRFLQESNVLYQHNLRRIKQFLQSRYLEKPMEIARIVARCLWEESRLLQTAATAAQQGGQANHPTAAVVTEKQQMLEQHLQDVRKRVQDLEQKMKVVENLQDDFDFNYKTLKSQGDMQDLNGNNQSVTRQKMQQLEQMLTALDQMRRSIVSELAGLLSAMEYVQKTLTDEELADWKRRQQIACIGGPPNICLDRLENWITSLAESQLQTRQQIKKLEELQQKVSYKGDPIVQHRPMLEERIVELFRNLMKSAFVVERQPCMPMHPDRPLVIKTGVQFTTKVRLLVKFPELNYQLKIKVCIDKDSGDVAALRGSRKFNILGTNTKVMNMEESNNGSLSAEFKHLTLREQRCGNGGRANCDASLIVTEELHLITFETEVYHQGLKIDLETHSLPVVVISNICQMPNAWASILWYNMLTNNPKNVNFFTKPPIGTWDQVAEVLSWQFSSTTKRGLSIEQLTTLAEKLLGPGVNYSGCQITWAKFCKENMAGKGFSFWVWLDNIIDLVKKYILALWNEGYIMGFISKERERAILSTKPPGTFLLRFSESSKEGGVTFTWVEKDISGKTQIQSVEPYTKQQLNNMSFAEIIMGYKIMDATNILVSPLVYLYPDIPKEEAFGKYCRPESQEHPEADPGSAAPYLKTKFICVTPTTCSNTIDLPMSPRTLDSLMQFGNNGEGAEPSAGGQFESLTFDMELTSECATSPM
compound,measurement,setting,value
O=S1(=O)C=Cc2cccc(Nc3cccc(C(F)(F)F)c3)c21,Ratio IC50,[1],1.5 - 12
same,inhibition,[2],Active
same,Activity,[3],7.2%
same,inhibition,[4],Dose-dependent effect
same,IC50,[5],360 nM
same,Activity,[6],Dose-dependent effect
same,Activity,[7],6.8%
same,IC50,[8],750 nM
same,Activity,[9],84.2%
same,inhibition,[10],Active
same,Activity,[11],6.9%
same,Activity,[12],83.4%
same,IC50,[13],680 nM
same,Activity,[14],75.3%
same,inhibition,[15],Dose-dependent effect
same,Activity,[16],6.3%
same,Ratio IC50,[17],1.5 - 12
same,Activity,[18],72.2%
same,inhibition in vivo at 10 mg/kg,[19],61%
same,Activity,[20],10.3%
same,Activity,[21],Active
same,Activity,[22],6.2%
same,Activity,[23],8.7%
same,Activity,[24],4.1%
same,inhibition,[25],Active
same,Activity,[26],7.2%
same,fold change (FC),[27],1.94
same,fold change (FC),[28],1.74
